Source: publication PMC11094580 (EFSA Journal, 2024)
Read-outs that look alike come from different tables or passages of the source.

Key:
[1] = molecular target: simvastatin metabolism in rat liver microsomes; conditions: ref Ubeaud et al. (1999); cited from earlier work
[2] = ref Bugianesi et al. (2002), cited from earlier work
[3] = system: human peripheral blood lymphocytes; assay: In vitro micronucleus assay with FISH analysis
[4] = ref Ma et al. (2006), cited from earlier work
CYP2C19 = conditions: ref Lu et al. (2011); cited from earlier work
[5] = system: Salmonella typhimurium (TA98, TA100, TA102, TA1535, TA1537) and E. coli WP2uvrA; assay: Bacterial reverse mutation assay; assay type: cell-based; conditions: for concentration with reduction in growth of bacterial background lawns: plate incorporation; for concentration with reduction of bacterial background lawns: pre-incubation
[6] = cited from earlier work
Stability as powder = assay type: physicochemical; conditions: room temperature (~ 22°C), long-term
In short: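 The solid was held under accelerated conditions (45°C) and under normal storage at room temperature.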

[7] = system: Lactobacillus rhamnosus subsp. Rhamnosus NCTC 10302; conditions: 25 μg/mL, cultures of L. rhamnosus; ref Pereira‐Caro et al. (2016); cited from earlier work
human faecal slurries = conditions: 50 μmol incubated, ref Pereira‐Caro et al. (2015), cited from earlier work
[8] = molecular target: simvastatin metabolism in human liver microsomes; conditions: ref Ubeaud et al. (1999); cited from earlier work
CYP3A4 = conditions: testosterone (10 μM); ref Lu et al. (2011); cited from earlier work
Wistar rats [9] = conditions: 200 mg/kg bw per day, 20 weeks, gavage, male rats; ref Ganapathy et al. (2008); cited from earlier work
[10] = system: Mice (strain not specified); conditions: Gavage, M, 3/group; ref Ortiz‐Andrade et al. (2008); cited from earlier work
Sprague Dawley rats = assay: Dose range-finding study for the EOGRT study, dietary; assay type: in vivo, rat
Wistar rats [11] = assay: In vivo comet assay in liver and duodenum; set-up: species or system rat; conditions: 500, 1000, 2000 mg/kg bw per day, Wistar rats, M, gavage
Wistar rats [12] = assay: 28-day dose range-finding oral toxicity study in Wistar rats; assay type: in vivo, rat
In short: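 Test compound given by gavage at 1000 to 5000 mg/kg bw per day; haematology, clinical chemistry and organ weights, including uterus weight, were recorded.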

[13] = ref Rebello et al. (2020), cited from earlier work
CYP450 isoforms = conditions: read-out: IC50 or Ki values; certain CYP450 isoforms; ref Lu et al. (2011); cited from earlier work

## O=C1CC(c2ccc(O)cc2)Oc2cc(O)cc(O)c21 (stereo not shown) [naringenin, 4H‐1‐Benzopyran‐4‐one, 2,3‐dihydro‐5,7‐dihydroxy‐2‐(4‐hydroxyphenyl)‐]
[1]
  Ki: […]
[2]; 3.8 mg (14 μmol), tomato paste/oil
  C max: […]
[2]; 3.8 mg, tomato paste test meal
  unconjugated naringenin in plasma: did not find unconjugated naringenin in plasma samples
[2]; 3.8 mg, tomato paste/oil
  Plasma half-life: […]
[3]; 4‐h treatment with or without S9‐mix, naringenin 75, 200 and 250 μg/mL
  MN centromere-negative (FISH analysis): > 64%
[3]; 125, 150, 200 μg/mL (4 h + 24 h, +S9)
  Result: Positive FISH analysis indicates that naringenin induced micronuclei by a clastogenic mechanism
[3]; 125, 150, 200, 250 μg/mL (4 h + 24 h, –S9)
  Result: Positive FISH analysis indicates that naringenin induced micronuclei by a clastogenic mechanism
[3]; 24 h + 24 h treatment
  MNBN frequency: no statistically significant increase
[4]; 30 mg/kg bw
  C max for total naringenin: 16.9 ng/mL
[4]; 90 mg/kg bw
  C max for total naringenin: […]
  C max of unconjugated naringenin: […]
  plasma half-life of total naringenin: […]
  time to C max for total naringenin (including the conjugates): […]
[4]; 270 mg/kg bw
  C max for total naringenin: […]
  C max of unconjugated naringenin: […]
  plasma half-life of total naringenin: […]
  time to C max for total naringenin (including the conjugates): […]
[4]; 30, 90 or 270 mg/kg bw oral gavage
  time to C max of unconjugated naringenin: […]
[4]; bile duct-cannulated rats
  naringenin excreted in bile: […]
[4]
  naringenin excreted in urine: […]
CYP2C19
  IC50: […]
[5]; Experiment 1: 1.5–5000 μg/plate (+/− S9, plate incorporation)
  Result: Negative
[5]; Experiment 2: 1.5–5000 μg/plate (+/− S9, pre‐incubation)
  Result: Negative
[5]; TA102, 50 μg/plate, absence of S9‐mix
  frequency of revertant colonies: […]
[5]; TA1537, +/− S9
  concentration with reduction in growth of bacterial background lawns: […]
[5]; all bacterial strains, +/− S9
  concentration with reduction in growth of bacterial background lawns: […]
[5]; TA98 and E. coli WP2uvrA, +/− S9
  concentration with reduction of bacterial background lawns: […]
[5]; TA100, TA102, TA1535 and TA1537, +/− S9
  concentration with reduction of bacterial background lawns: […]
[6]; 25°C, pH from 6.5 to 8.5, ref Lucas‐Abellán et al. (2019)
  increase of solubility in water upon change of pH: […]
[6]; from 25 to 35°C, ref Zhang et al. (2013), Lucas‐Abellán et al. (2019)
  increase of solubility in water upon increase of temperature: […]
Stability as powder
  time remaining stable: […]
[7]
  Recovery: […]
Human faecal slurries; after 4 h of incubation
  naringenin remaining: […]
Human faecal slurries; after 6 h of incubation
  naringenin remaining: […]
Human faecal slurries; after 24 h of incubation
  naringenin remaining: […]
[8]
  Ki: 23 µM
CYP3A4
  IC50: […]
Wistar rats [9]
  assessed biochemical parameters in stomach and liver: no significant effects
[10]
  LD50: […]
Sprague Dawley rats; 20,000 mg/kg feed (G3)
  mean pre-coital interval: […]
Sprague Dawley rats; all dose groups
  clinical signs, mortality, morbidity: No clinical signs of toxicity, no mortality or morbidity
Sprague Dawley rats; females
  dose up to which no toxicity was produced: […]
Sprague Dawley rats; males
  dose up to which no toxicity was produced: […]
Sprague Dawley rats; males 29 days, females 51–62 days
  dietary concentration up to which no toxicity was produced: […]
Wistar rats [11]
  Result: Negative
Wistar rats [12]; gavage 28 days
  uterus weight: no effects on uterus weight
Wistar rats [12]; gavage, doses from 1000 to 5000 mg/kg bw per day
  Mortality: Mortality was observed at the highest dose tested
[13]; 150 mg
  AUC0‐24h: […]
  T max: […]
  half-life in plasma: […]
[13]; 150 mg, listed as Nar‐A
  T max: […]
[13]; 600 mg
  AUC0‐24h: […]
  T max: […]
  half-life in plasma: […]
[13]; 600 mg, listed as NAR‐A
  T max: […]
CYP450 isoforms
  IC50: […]
